Experimental data published in article PMC9623233 (Clinical Cancer Research, 2022).

Assay: CT900 plasma pharmacokinetics, noncompartmental analysis
Assay type: in vivo, human
Conditions: Cycle 1 Day 1; for AUC(0-t) / Cmax / clearance / Tmax / Vd: human, plasma, iv
Method in brief: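 Test compound was given intravenously, weekly (1–6 mg/m2) or every 2 weeks (2–12 mg/m2). Plasma concentration–time data were analysed noncompartmentally for AUClast, AUC∞, AUC0–24, Cmax, Tmax, t1/2, λz, clearance and Vss. Summaries are geometric mean with CV%, arithmetic mean and median.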

C#CCN(c1ccc(C(=O)N[C@@H](CCC(=O)N[C@H](CCC(=O)O)C(=O)O)C(=O)O)cc1)[C@H]1CCc2cc3nc(CO)[nH]c(=O)c3cc21 [CT900, N-[4-[2-propyn-1-yl[(6S)-4,6,7,8-tetrahydro-2-(hydroxymethyl)-4-oxo-3H-cyclopenta [g]quinazolin-6-yl]amino]benzoyl]-l-gamma-glutamyl-D-glutamic acid]
HL Lambda_z (1 mg/m^2 i.v., Geometric Mean, N 3): 6.1 h | HL Lambda_z (1 mg/m^2 i.v., Mean, N 3): 6.7 h | HL Lambda_z (1 mg/m^2 i.v., Median, N 3): 7.5 h | HL Lambda_z (1 mg/m^2 i.v., Range, N 3): 3.2 to 9.4 h | HL Lambda_z (2 mg/m^2 i.v., Geometric Mean, N 4): 11.8 h | HL Lambda_z (2 mg/m^2 i.v., Mean, N 4): 12.6 h | HL Lambda_z (2 mg/m^2 i.v., Median, N 4): 11.3 h | HL Lambda_z (2 mg/m^2 i.v., Range, N 4): 7.5 to 20.0 h | HL Lambda_z (6 mg/m^2 i.v., Mean, N 1): 19.9 h | HL Lambda_z (12 mg/m^2 i.v., Geometric Mean, N 5): 28.1 h | HL Lambda_z (12 mg/m^2 i.v., Mean, N 5): 28.7 h | HL Lambda_z (12 mg/m^2 i.v., Median, N 5): 26.5 h | HL Lambda_z (12 mg/m^2 i.v., Range, N 5): 23.0 to 41.0 h | AUC(0-t) (1 mg/m2, AUC0-24, 1 mg/m^2 i.v., Mean, N 3): 1650 ng·h/mL | AUC(0-t) (1 mg/m2, AUC0-24, 1 mg/m^2 i.v., Median, N 3): 1620 ng·h/mL | AUC(0-t) (1 mg/m2, AUC0-24, 1 mg/m^2 i.v., Range, N 3): 1020 to 2330 ng·h/mL | AUC(0-t) (1 mg/m2, AUClast, 1 mg/m^2 i.v., Mean, N 3): 1650 ng·h/mL | AUC(0-t) (1 mg/m2, AUClast, 1 mg/m^2 i.v., Median, N 3): 1620 ng·h/mL | AUC(0-t) (1 mg/m2, AUClast, 1 mg/m^2 i.v., Range, N 3): 1020 to 2330 ng·h/mL | Cmax (1 mg/m2, C max, 1 mg/m^2 i.v., Mean, N 3): 402 ng/mL | Cmax (1 mg/m2, C max, 1 mg/m^2 i.v., Median, N 3): 401 ng/mL | Cmax (1 mg/m2, C max, 1 mg/m^2 i.v., Range, N 3): 374 to 432 ng/mL | clearance (1 mg/m2, Cl, 1 mg/m^2 i.v., Mean, N 3): 20.3 mL/min | clearance (1 mg/m2, Cl, 1 mg/m^2 i.v., Median, N 3): 20.8 mL/min | clearance (1 mg/m2, Cl, 1 mg/m^2 i.v., Range, N 3): 10.4 to 29.7 mL/min | Tmax (1 mg/m2, T max, 1 mg/m^2 i.v., Mean, N 3): 1 h | Tmax (1 mg/m2, T max, 1 mg/m^2 i.v., Median, N 3): 1 h | Tmax (1 mg/m2, T max, 1 mg/m^2 i.v., Range, N 3): 1 h | Vd (1 mg/m2, Vss, 1 mg/m^2 i.v., Mean, N 3): 7.59 L | Vd (1 mg/m2, Vss, 1 mg/m^2 i.v., Median, N 3): 6.75 L | Vd (1 mg/m2, Vss, 1 mg/m^2 i.v., Range, N 3): 6.71 to 9.32 L | AUC(0-t) (2 mg/m2, AUC0-24, 2 mg/m^2 i.v., Mean, N 4): 4890 ng·h/mL | AUC(0-t) (2 mg/m2, AUC0-24, 2 mg/m^2 i.v., Median, N 4): 4730 ng·h/mL | AUC(0-t) (2 mg/m2, AUC0-24, 2 mg/m^2 i.v., Range, N 4): 2520 to 7590 ng·h/mL | AUC(0-t) (2 mg/m2, AUClast, 2 mg/m^2 i.v., Mean, N 4): 6860 ng·h/mL | AUC(0-t) (2 mg/m2, AUClast, 2 mg/m^2 i.v., Median, N 4): 6050 ng·h/mL | AUC(0-t) (2 mg/m2, AUClast, 2 mg/m^2 i.v., Range, N 4): 2520 to 12800 ng·h/mL | Cmax (2 mg/m2, C max, 2 mg/m^2 i.v., Mean, N 4): 746 ng/mL | Cmax (2 mg/m2, C max, 2 mg/m^2 i.v., Median, N 4): 759 ng/mL | Cmax (2 mg/m2, C max, 2 mg/m^2 i.v., Range, N 4): 613 to 855 ng/mL | clearance (2 mg/m2, Cl, 2 mg/m^2 i.v., Mean, N 4): 11.2 mL/min | clearance (2 mg/m2, Cl, 2 mg/m^2 i.v., Median, N 4): 8.72 mL/min | clearance (2 mg/m2, Cl, 2 mg/m^2 i.v., Range, N 4): 4.07 to 23.4 mL/min | Tmax (2 mg/m2, T max, 2 mg/m^2 i.v., Mean, N 4): 0.9 h | Tmax (2 mg/m2, T max, 2 mg/m^2 i.v., Median, N 4): 1 h | Tmax (2 mg/m2, T max, 2 mg/m^2 i.v., Range, N 4): 0.5 to 1.1 h | Vd (2 mg/m2, Vss, 2 mg/m^2 i.v., Mean, N 4): 8.52 L | Vd (2 mg/m2, Vss, 2 mg/m^2 i.v., Median, N 4): 7.41 L | Vd (2 mg/m2, Vss, 2 mg/m^2 i.v., Range, N 4): 6.53 to 12.7 L | AUC(0-t) (6 mg/m2, AUC0-24, 6 mg/m^2 i.v., Mean, N 1): 15100 ng·h/mL | AUC(0-t) (6 mg/m2, AUClast, 6 mg/m^2 i.v., Mean, N 1): 25600 ng·h/mL | Cmax (6 mg/m2, C max, 6 mg/m^2 i.v., Mean, N 1): 2030 ng/mL | clearance (6 mg/m2, Cl, 6 mg/m^2 i.v., Mean, N 1): 7.67 mL/min | Tmax (6 mg/m2, T max, 6 mg/m^2 i.v., Mean, N 1): 1 h | Vd (6 mg/m2, Vss, 6 mg/m^2 i.v., Mean, N 1): 12 L | AUC(0-t) (12 mg/m2, AUC0-24, 12 mg/m^2 i.v., Geometric Mean, N 5): 46900 ng·h/mL | AUC(0-t) (12 mg/m2, AUC0-24, 12 mg/m^2 i.v., Mean, N 5): 47200 ng·h/mL | AUC(0-t) (12 mg/m2, AUC0-24, 12 mg/m^2 i.v., Median, N 5): 45400 ng·h/mL | AUC(0-t) (12 mg/m2, AUC0-24, 12 mg/m^2 i.v., Range, N 5): 42300 to 58600 ng·h/mL | AUC(0-t) (12 mg/m2, AUClast, 12 mg/m^2 i.v., Geometric Mean, N 5): 85900 ng·h/mL | AUC(0-t) (12 mg/m2, AUClast, 12 mg/m^2 i.v., Mean, N 5): 87600 ng·h/mL | AUC(0-t) (12 mg/m2, AUClast, 12 mg/m^2 i.v., Median, N 5): 83500 ng·h/mL | AUC(0-t) (12 mg/m2, AUClast, 12 mg/m^2 i.v., Range, N 5): 68700 to 123000 ng·h/mL | Cmax (12 mg/m2, C max, 12 mg/m^2 i.v., Geometric Mean, N 5): 5100 ng/mL | Cmax (12 mg/m2, C max, 12 mg/m^2 i.v., Mean, N 5): 5130 ng/mL | Cmax (12 mg/m2, C max, 12 mg/m^2 i.v., Median, N 5): 4830 ng/mL | Cmax (12 mg/m2, C max, 12 mg/m^2 i.v., Range, N 5): 4460 to 6010 ng/mL | clearance (12 mg/m2, Cl, 12 mg/m^2 i.v., Geometric Mean, N 5): 3.45 mL/min | clearance (12 mg/m2, Cl, 12 mg/m^2 i.v., Mean, N 5): 3.6 mL/min | clearance (12 mg/m2, Cl, 12 mg/m^2 i.v., Median, N 5): 3.68 mL/min | clearance (12 mg/m2, Cl, 12 mg/m^2 i.v., Range, N 5): 2.1 to 5.05 mL/min | Tmax (12 mg/m2, T max, 12 mg/m^2 i.v., Geometric Mean, N 5): 1 h | Tmax (12 mg/m2, T max, 12 mg/m^2 i.v., Mean, N 5): 1 h | Tmax (12 mg/m2, T max, 12 mg/m^2 i.v., Median, N 5): 1 h | Tmax (12 mg/m2, T max, 12 mg/m^2 i.v., Range, N 5): 1 h | Vd (12 mg/m2, Vss, 12 mg/m^2 i.v., Geometric Mean, N 5): 7.59 L | Vd (12 mg/m2, Vss, 12 mg/m^2 i.v., Mean, N 5): 7.62 L | Vd (12 mg/m2, Vss, 12 mg/m^2 i.v., Median, N 5): 7.33 L | Vd (12 mg/m2, Vss, 12 mg/m^2 i.v., Range, N 5): 6.99 to 9.06 L
